Assay results reported in ChEMBL document CHEMBL4020824, “Discovery of Potent and Orally Bioavailable Dihydropyrazole GPR40 Agonists” (J Med Chem, 2018).
pEC50: −log10 of the molar value. The source made the active and inactive calls. The rule behind the calls is not given here.

Columns and labels:
[1] = biological target: T1, Free fatty acid receptor 1 (Homo sapiens, UniProt O14842); assay: Agonist activity at human GPR40 expressed in CHOA12 cells assessed as induction of Ca2+ mobilization by FLIPR assay; format: functional, cell-based
T1 sequence (O14842 whole entry): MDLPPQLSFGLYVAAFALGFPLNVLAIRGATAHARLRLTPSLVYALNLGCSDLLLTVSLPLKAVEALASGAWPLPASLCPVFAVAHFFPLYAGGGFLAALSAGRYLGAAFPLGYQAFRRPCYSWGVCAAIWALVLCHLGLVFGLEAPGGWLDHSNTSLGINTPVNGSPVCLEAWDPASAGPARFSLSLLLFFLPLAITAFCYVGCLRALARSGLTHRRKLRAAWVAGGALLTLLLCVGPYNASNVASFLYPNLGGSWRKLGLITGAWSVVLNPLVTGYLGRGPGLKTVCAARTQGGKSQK

[2] = Half life in Beagle dog at 0.5 mg/kg, iv administered as single dose measured up to 24 hrs post dose by LC-MS/MS analysis; format: ADME, organism-based, Canis lupus familiaris; conditions: in vivo
[3] = Cmax in Sprague-Dawley rat at 3 mg/kg, po administered as single dose measured up to 24 hrs post dose by LC-MS/MS analysis; format: ADME, organism-based; set-up: dose 3 mg/kg, route oral; conditions: in vivo
[4] = Tmax in Sprague-Dawley rat at 3 mg/kg, po administered as single dose measured up to 24 hrs post dose by LC-MS/MS analysis; format: ADME, organism-based; conditions: in vivo
[5] = Volume of distribution at steady state in CD1 mouse at 1 mg/kg, iv via bolus dose or 1 mg/kg, po administered as single dose measured up to 24 hrs post dose by LC-MS/MS analysis; format: ADME, organism-based; conditions: in vivo, read-out: Vdss
[6] = Clearance in CD1 mouse at 1 mg/kg, iv administered as bolus dose or 1 mg/kg, po administered as single dose measured up to 24 hrs post dose by LC-MS/MS analysis; format: ADME, organism-based; conditions: in vivo
[7] = Half life in Sprague-Dawley rat at 1 mg/kg, iv administered as single dose measured up to 24 hrs post dose by LC-MS/MS analysis; format: ADME, organism-based; conditions: in vivo
[8] = Clearance in cynomolgus monkey at 0.5 mg/kg, iv administered as single dose measured up to 24 hrs post dose by LC-MS/MS analysis; format: ADME, organism-based, Macaca fascicularis; conditions: in vivo
[9] = (§1) Stability in rat liver microsomes assessed as parent compound remaining at 1 to 3 uM incubated for 20 mins in presence NADPH measured up to 90 mins by LC/MS/MS analysis; format: ADME, microsome; conditions: liver microsomes, read-out: Stability
Procedure, shortened: (§2)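 Human or rat liver microsomal incubations. The read-outs were % parent remaining, % D-ring dealkylation metabolites, % GSH adducts, and half-life (min). The metabolites followed were CYP450-mediated oxidative de-alkylation products (phenols) and GSH conjugates.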

[10] = (§3) Half life in rat liver microsomes at 1 to 3 uM incubated for 20 mins in presence NADPH measured up to 90 mins by LC/MS/MS analysis; format: ADME, microsome; conditions: liver microsomes
[11] = Clearance in Sprague-Dawley rat at 1 mg/kg, iv administered as single dose measured up to 24 hrs post dose by LC-MS/MS analysis; format: ADME, organism-based; conditions: in vivo
[12] = Half life in cynomolgus monkey at 0.5 mg/kg, iv administered as single dose measured up to 24 hrs post dose by LC-MS/MS analysis; format: ADME, organism-based, Macaca fascicularis; conditions: in vivo
[13] = Volume of distribution at steady state in cynomolgus monkey at 0.5 mg/kg, iv administered as single dose measured up to 24 hrs post dose by LC-MS/MS analysis; format: ADME, organism-based, Macaca fascicularis; conditions: in vivo, read-out: Vdss
[14] = Volume of distribution at steady state in Beagle dog at 0.5 mg/kg, iv administered as single dose measured up to 24 hrs post dose by LC-MS/MS analysis; format: ADME, organism-based, Canis lupus familiaris; conditions: in vivo, read-out: Vdss
[15] = (§4) Stability in human liver microsomes assessed as parent compound remaining at 1 to 3 uM incubated for 20 mins in presence NADPH measured up to 90 mins by LC/MS/MS analysis; format: ADME, microsome; conditions: liver microsomes, read-out: Stability; procedure, shortened: as §2
[16] = Half life in CD1 mouse at 1 mg/kg, iv administered as bolus dose or 1 mg/kg, po administered as single dose measured up to 24 hrs post dose by LC-MS/MS analysis; format: ADME, organism-based; conditions: in vivo
[17] = Volume of distribution at steady state in Sprague-Dawley rat at 1 mg/kg, iv administered as single dose measured up to 24 hrs post dose by LC-MS/MS analysis; format: ADME, organism-based; conditions: in vivo, read-out: Vdss
[18] = Clearance in Beagle dog at 0.5 mg/kg, iv administered as single dose measured up to 24 hrs post dose by LC-MS/MS analysis; format: ADME, organism-based, Canis lupus familiaris; conditions: in vivo
[19] = Oral bioavailability in Sprague-Dawley rat at 3 mg/kg administered via gavage as single dose measured up to 24 hrs post dose by LC-MS/MS analysis; format: ADME, organism-based; conditions: in vivo
[20] = (§5) Half life in human liver microsomes at 1 to 3 uM incubated for 20 mins in presence NADPH measured up to 90 mins by LC/MS/MS analysis; format: ADME, microsome; conditions: liver microsomes
Mus musculus = assay: Antidiabetic activity in C57BL/6J mouse assessed as glucose lowering effect at 1 mg/kg, po administered 1 hr prior to glucose challenge measured after 120 mins by IPGTT; format: functional, organism-based
[21] = biological target: T2, Peroxisome proliferator-activated receptor gamma (Homo sapiens, UniProt P37231); assay: Agonist activity at PPARgamma (unknown origin)
T2 sequence (P37231 whole entry): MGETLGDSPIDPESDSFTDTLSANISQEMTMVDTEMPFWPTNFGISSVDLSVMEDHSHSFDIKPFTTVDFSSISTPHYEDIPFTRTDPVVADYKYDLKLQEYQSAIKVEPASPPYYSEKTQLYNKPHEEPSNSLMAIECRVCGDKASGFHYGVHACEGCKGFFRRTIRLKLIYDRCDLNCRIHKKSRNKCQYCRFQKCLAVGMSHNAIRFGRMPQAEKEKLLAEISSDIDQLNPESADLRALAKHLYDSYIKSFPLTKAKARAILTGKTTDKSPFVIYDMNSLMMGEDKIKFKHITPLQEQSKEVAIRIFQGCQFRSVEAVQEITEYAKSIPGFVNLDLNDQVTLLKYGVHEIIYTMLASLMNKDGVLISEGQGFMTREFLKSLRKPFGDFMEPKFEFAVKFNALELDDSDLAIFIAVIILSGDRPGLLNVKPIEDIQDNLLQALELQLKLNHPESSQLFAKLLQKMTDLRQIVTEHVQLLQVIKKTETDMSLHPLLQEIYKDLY

[22] = Half life in cynomolgus monkey at 0.2 mg/kg, iv administered as single dose measured up to 24 hrs post dose by LC-MS/MS analysis; format: ADME, organism-based, Macaca fascicularis; conditions: in vivo
[23] = Cmax in cynomolgus monkey at 0.5 mg/kg, po administered as single dose measured up to 24 hrs post dose by LC-MS/MS analysis; format: ADME, organism-based, Macaca fascicularis; set-up: dose 0.5 mg/kg, route oral; conditions: in vivo
[24] = Tmax in cynomolgus monkey at 0.5 mg/kg, po administered as single dose measured up to 24 hrs post dose by LC-MS/MS analysis; format: ADME, organism-based, Macaca fascicularis; conditions: in vivo
Liver [25] = assay: as §1; format: ADME, microsome; conditions: microsomes, 20 min, 3 µM; procedure, shortened: as §2
[26] = Oral bioavailability in cynomolgus monkey at 0.5 mg/kg administered via gavage as single dose measured up to 24 hrs post dose by LC-MS/MS analysis; format: ADME, organism-based, Macaca fascicularis; conditions: in vivo
Liver [27] = assay: as §3; format: ADME, microsome; conditions: microsomes, 20 min, 3 µM
[28] = Clearance in cynomolgus monkey at 0.2 mg/kg, iv administered as single dose measured up to 24 hrs post dose by LC-MS/MS analysis; format: ADME, organism-based, Macaca fascicularis; conditions: in vivo
Liver [29] = assay: as §4; format: ADME, microsome; conditions: microsomes, 20 min, 3 µM; procedure, shortened: as §2
[30] = Oral bioavailability in C57BL6 mouse at 3 mg/kg administered as single dose via gavage measured up to 24 hrs post dose by LC-MS/MS analysis; format: ADME, organism-based; conditions: in vivo
[31] = Volume of distribution at steady state in cynomolgus monkey at 0.2 mg/kg, iv administered as single dose measured up to 24 hrs post dose by LC-MS/MS analysis; format: ADME, organism-based, Macaca fascicularis; conditions: in vivo, read-out: Vdss
Liver [32] = assay: as §5; format: ADME, microsome; conditions: microsomes, 20 min, 3 µM
[33] = Cmax in C57BL6 mouse at 3 mg/kg, po administered as single dose via gavage measured up to 24 hrs post dose by LC-MS/MS analysis; format: ADME, organism-based; set-up: dose 3 mg/kg, route oral; conditions: in vivo
[34] = Tmax in C57BL6 mouse at 3 mg/kg, po administered as single dose measured up to 24 hrs post dose by LC-MS/MS analysis; format: ADME, organism-based; conditions: in vivo
[35] = biological target: T1, Free fatty acid receptor 1; assay: Agonist activity at human GPR40 expressed in CHOA12 cells assessed as induction of Ca2+ mobilization at 8.3 uM by FLIPR assay relative to compound 2; format: functional, cell-based
Liver [36] = assay: Drug level in human liver microsomes treated with 2-((4S,5S)-1-(4-((1-(2-Fluoro-5-methoxyphenyl)piperidin-4-yl)-oxy)phenyl)-4-methyl-3-(trifluoromethyl)-4,5-dihydro-1H-pyrazol-5-yl)acetic acid at 1 to 3 uM incubated for 20 mins in presence of NADPH measured after 90 mins by LC/MS/MS analysis; format: ADME, microsome; procedure, shortened: as §2
Liver [37] = assay: Drug level in rat liver microsomes treated with 2-((4S,5S)-1-(4-((1-(2-Fluoro-5-methoxyphenyl)piperidin-4-yl)-oxy)phenyl)-4-methyl-3-(trifluoromethyl)-4,5-dihydro-1H-pyrazol-5-yl)acetic acid at 1 to 3 uM incubated for 20 mins in presence of NADPH measured after 90 mins by LC/MS/MS analysis; format: ADME, microsome; procedure, shortened: as §2
Liver [38] = assay: Drug level in human liver microsomes treated with 2-((4S,5S)-1-(4-(((3R,4R)-1-(5-Ethoxy-2-fluorophenyl)-3-methylpiperidin-4-yl)oxy)phenyl)-4-methyl-3-(trifluoromethyl)-4,5-dihydro-1H-pyrazol-5-yl)acetic acid at 1 to 3 uM incubated for 20 mins in presence of NADPH measured after 90 mins by LC/MS/MS analysis; format: ADME, microsome; procedure, shortened: as §2
Liver [39] = assay: Drug level in rat liver microsomes treated with 2-((4S,5S)-1-(4-(((3R,4R)-1-(5-Ethoxy-2-fluorophenyl)-3-methylpiperidin-4-yl)oxy)phenyl)-4-methyl-3-(trifluoromethyl)-4,5-dihydro-1H-pyrazol-5-yl)acetic acid at 1 to 3 uM incubated for 20 mins in presence of NADPH measured after 90 mins by LC/MS/MS analysis; format: ADME, microsome; procedure, shortened: as §2

## C[C@@H]1C(C(F)(F)F)=NN(c2ccc(OC3CCN(c4ccc(F)cc4)CC3)cc2)[C@H]1CC(=O)O
[1]
  pEC50: 5.56 to 5.59

## CCOc1ccc(F)c(N2CC[C@@H](Oc3ccc(N4N=C(C(F)(F)F)[C@@H](C)[C@@H]4CC(=O)O)cc3)[C@H](F)C2)c1
[2]
  half-life: 7.3 h
[3]
  Cmax: 3200 nM
[4]
  Tmax: 1.7 h
[5]
  Vd: 0.7 L/kg
[6]
  clearance: 1.6 mL/min/kg
[7]
  half-life: 3.4 h
[8]
  clearance: 4 mL/min/kg
[9]
  remaining at 20 min, up to 3 µM: 79%
[10]
  half-life: 0.617 h
[11]
  clearance: 5 mL/min/kg
[12]
  half-life: 9.4 h
[13]
  Vd: 2.2 L/kg
[14]
  Vd: 0.6 L/kg
[15]
  remaining at 20 min, up to 3 µM: 93%
[16]
  half-life: 3.3 h
[17]
  Vd: 0.8 L/kg
[18]
  clearance: 2.6 mL/min/kg
[19]
  bioavailability: 89%
[20]
  half-life: 1.58 h
[1]
  pEC50: 6.82

## COc1ccc(F)c(-c2ccc(Cc3ccc(N4C[C@H](C(F)(F)F)C[C@@H]4CC(=O)O)cc3)c(C)c2)c1
Mus musculus
  Activity: Active

## COc1cc(N2CC[C@@H](Oc3ccc(N4N=C(C(F)(F)F)[C@@H](C)[C@@H]4CC(=O)O)cc3)[C@H](F)C2)c(Cl)cn1
[1]
  pEC50: 6.74

## COc1ccc(F)c(-c2ccc(Cc3ccc(N4N=C(C(F)(F)F)[C@@H](C)[C@@H]4CC(=O)O)cc3)c(C)c2)c1
[21]
  pEC50: 5.59

## COc1ccc(F)c(N2CCC(Oc3ccc(N4N=C(C(F)(F)F)[C@@H](C)[C@@H]4CC(=O)O)cc3)CC2)c1
[3]
  Cmax: 1100 nM
[22]
  half-life: 5.3 h
[4]
  Tmax: 0.7 h
[23]
  Cmax: 200 nM
[5]
  Vd: 0.8 L/kg
[6]
  clearance: 6 mL/min/kg
[24]
  Tmax: 2 h
[7]
  half-life: 1.4 h
[21]
  pEC50: < 4.30
Liver [25]
  Stability: 27%
[26]
  bioavailability: 66%
Liver [27]
  t1/2: 0.383 h
[28]
  clearance: 6.6 mL/min/kg
[11]
  clearance: 17 mL/min/kg
Liver [29]
  Stability: 42%
[30]
  bioavailability: 96%
[16]
  half-life: 1.5 h
[17]
  Vd: 0.6 L/kg
[31]
  Vd: 1.7 L/kg
[19]
  bioavailability: 36%
Liver [32]
  t1/2: 0.8 h
[33]
  Cmax: 3400 nM
[1]
  pEC50: 6.96
[34]
  Tmax: 1 h

## COc1ccc(F)c(N2CCC(Oc3ccc(N4C[C@H](C(F)(F)F)C[C@@H]4CC(=O)O)cc3)CC2)c1
[35]
  Activity: Active

## C[C@@H]1C(C(F)(F)F)=NN(c2ccc(OC3CCN(c4cc(O)ccc4F)CC3)cc2)[C@H]1CC(=O)O
Liver [36]
  Drug uptake: Metabolite_Detected
Liver [37]
  Drug uptake: Metabolite_Detected

## CCOc1cc(N2CC[C@@H](Oc3ccc(N4N=C(C(F)(F)F)[C@@H](C)[C@@H]4CC(=O)O)cc3)[C@H](C)C2)c(Cl)cn1
[1]
  pEC50: 6.60 to 6.72

## COc1cc(N2CCC(Oc3ccc(N4N=C(C(F)(F)F)[C@@H](C)[C@@H]4CC(=O)O)cc3)CC2)c(F)cn1
[1]
  pEC50: 6.74 to 6.82

## C[C@@H]1CN(c2cc(O)ccc2F)CC[C@H]1Oc1ccc(N2N=C(C(F)(F)F)[C@@H](C)[C@@H]2CC(=O)O)cc1
Liver [38]
  Drug uptake: Metabolite_Detected
Liver [39]
  Drug uptake: Metabolite_Detected

## CCc1ccc(F)c(N2CCC(Oc3ccc(N4N=C(C(F)(F)F)[C@@H](C)[C@@H]4CC(=O)O)cc3)CC2)c1
[1]
  pEC50: 6.14 to 6.35
